According to ChEMBL document CHEMBL5724801, “EUbOPEN Chemogenomics Library - Multiplex” (2024):
Where “and” joins values, the source holds several entries; their conditions need not be identical. Equal values may be shown once.

Test system: Fibroblast
Experiment: Multiplex assay against human fibroblast
Type: toxicity, cell-based
In short: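 Live cells were stained at seeding with Hoechst33342, BioTracker Green Microtubule Cytoskeleton Dye, MitoTracker Red and Annexin V Alexa Fluor 680, then imaged on a CQ1 microscope at 37°C and 5% CO2 after compound addition. CellPathfinder machine-learning gating split cells into Hoechst high-intensity objects or normal cells. Normal cells were split into healthy, pyknosed or fragmented nuclei, and pyknosed cells into mitotic or apoptotic. Tubulin, mitochondrial-mass and membrane-permeability phenotypes are per cents of healthy-nucleus cells.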

[1] = 12 h, 1 µM, compound concentration 1 uM
[2] = 12 h, 10 µM, compound concentration 10 uM
[3] = 24 h, 1 µM, compound concentration 1 uM
[4] = 24 h, 10 µM, compound concentration 10 uM
[5] = 48 h, 1 µM, compound concentration 1 uM
[6] = 48 h, 10 µM, compound concentration 10 uM

SMILES: C[C@H](NC(=O)c1c(C(F)F)nn(C)c1Oc1cccc(C(F)(F)F)c1)c1ccc(C(=O)O)cc1 [PALUPIPRANT]
- Population Apoptotic (%) [1]: 26% and 24%
- Population Fragmented Nuclei (%) [1]: 29% and 23%
- Population Healthy Nuclei (%) [1]: 57% and 52%
- Population Hoechst High Intensity Objects (%) [1]: 5% and 6%
- Population Membrane Permeable-Phenotype (%) [1]: 0% and 11%
- Population Mitochondria Different-Phenotype (%) [1]: 4% and 6%
- Population Mitotic Cells (%) [1]: 73% and 75%
- Population Normal (%) [1]: 94% and 93%
- Population Pyknosed Nuclei (%) [1]: 12% and 23%
- Population Tubulin-Different-Phenotype (%) [1]: 23% and 55%
- Total Cell Count [1]: 187 and 148
- Population Apoptotic (%) [2]: 45% and 35%
- Population Healthy Nuclei (%) [2]: 70% and 35%
- Population Mitochondria Different-Phenotype (%) [2]: 6% and 13%
- Population Mitotic Cells (%) [2]: 55% and 64%
- Population Normal (%) [2]: 97% and 85%
- Population Pyknosed Nuclei (%) [2]: 16% and 22%
- Population Tubulin-Different-Phenotype (%) [2]: 45% and 60%
- Total Cell Count [2]: 126 and 149
- Population Apoptotic (%) [3]: 40% and 42%
- Population Fragmented Nuclei (%) [3]: 32% and 26%
- Population Healthy Nuclei (%) [3]: 58% and 53%
- Population Hoechst High Intensity Objects (%) [3]: 5% and 7%
- Population Membrane Permeable-Phenotype (%) [3]: 1% and 8%
- Population Mitochondria Different-Phenotype (%) [3]: 4% and 5%
- Population Mitotic Cells (%) [3]: 60% and 57%
- Population Normal (%) [3]: 94% and 92%
- Population Pyknosed Nuclei (%) [3]: 8% and 20%
- Total Cell Count [3]: 178 and 141
- Population Apoptotic (%) [4]: 60% and 38%
- Population Fragmented Nuclei (%) [4]: 18% and 40%
- Population Healthy Nuclei (%) [4]: 62% and 42%
- Population Hoechst High Intensity Objects (%) [4]: 5% and 10%
- Population Mitochondria Different-Phenotype (%) [4]: 7% and 3%
- Population Mitotic Cells (%) [4]: 39% and 61%
- Population Normal (%) [4]: 94% and 89%
- Population Pyknosed Nuclei (%) [4]: 18% and 17%
- Population Tubulin-Different-Phenotype (%) [4]: 35% and 51%
- Total Cell Count [4]: 131 and 138
- Population Apoptotic (%) [5]: 53%
- Population Fragmented Nuclei (%) [5]: 34% and 30%
- Population Healthy Nuclei (%) [5]: 57% and 50%
- Population Hoechst High Intensity Objects (%) [5]: 11% and 3%
- Population Membrane Permeable-Phenotype (%) [5]: 0% and 4%
- Population Mitochondria Different-Phenotype (%) [5]: 4%
- Population Mitotic Cells (%) [5]: 46%
- Population Normal (%) [5]: 88% and 96%
- Population Pyknosed Nuclei (%) [5]: 7% and 19%
- Population Tubulin-Different-Phenotype (%) [5]: 29% and 53%
- Total Cell Count [5]: 184 and 147
- Population Apoptotic (%) [6]: 73% and 60%
- Population Fragmented Nuclei (%) [6]: 20% and 45%
- Population Healthy Nuclei (%) [6]: 60% and 45%
- Population Hoechst High Intensity Objects (%) [6]: 4% and 13%
- Population Membrane Permeable-Phenotype (%) [6]: 1% and 10%
- Population Mitochondria Different-Phenotype (%) [6]: 8% and 6%
- Population Mitotic Cells (%) [6]: 26% and 40%
- Population Normal (%) [6]: 95% and 86%
- Population Pyknosed Nuclei (%) [6]: 18% and 9%
- Population Tubulin-Different-Phenotype (%) [6]: 46% and 50%
- Total Cell Count [6]: 130 and 122

SMILES: CN1CC[C@@]23CCCC[C@@H]2[C@@H]1Cc1ccc(O)cc13.O=C(O)C(O)C(O)C(=O)O
- Population Apoptotic (%) [1]: 6.98% and 13.16%
- Population Fragmented Nuclei (%) [1]: 5.26% and 4.9%
- Population Healthy Nuclei (%) [1]: 69.59% and 79.59%
- Population Hoechst High Intensity Objects (%) [1]: 0%
- Population Membrane Permeable-Phenotype (%) [1]: 1.68% and 2.05%
- Population Mitochondria Different-Phenotype (%) [1]: 8.4% and 8.21%
- Population Mitotic Cells (%) [1]: 93.02% and 86.84%
- Population Normal (%) [1]: 100%
- Population Pyknosed Nuclei (%) [1]: 25.15% and 15.51%
- Population Tubulin-Different-Phenotype (%) [1]: 15.97% and 20.51%
- Total Cell Count [1]: 171 and 245
- Population Apoptotic (%) [2]: 8.2% and 12.82%
- Population Fragmented Nuclei (%) [2]: 8.77% and 7.24%
- Population Healthy Nuclei (%) [2]: 64.47% and 79.31%
- Population Hoechst High Intensity Objects (%) [2]: 0%
- Population Membrane Permeable-Phenotype (%) [2]: 2.72% and 2.17%
- Population Mitochondria Different-Phenotype (%) [2]: 6.12% and 5.65%
- Population Mitotic Cells (%) [2]: 91.8% and 87.18%
- Population Normal (%) [2]: 100%
- Population Pyknosed Nuclei (%) [2]: 26.75% and 13.45%
- Population Tubulin-Different-Phenotype (%) [2]: 14.29% and 18.26%
- Total Cell Count [2]: 228 and 290
- Population Apoptotic (%) [3]: 13.16% and 10.71%
- Population Fragmented Nuclei (%) [3]: 6.63% and 3.19%
- Population Healthy Nuclei (%) [3]: 72.38% and 85.66%
- Population Hoechst High Intensity Objects (%) [3]: 0%
- Population Membrane Permeable-Phenotype (%) [3]: 0% and 2.79%
- Population Mitochondria Different-Phenotype (%) [3]: 9.92% and 5.12%
- Population Mitotic Cells (%) [3]: 86.84% and 89.29%
- Population Normal (%) [3]: 100%
- Population Pyknosed Nuclei (%) [3]: 20.99% and 11.16%
- Population Tubulin-Different-Phenotype (%) [3]: 17.56% and 14.88%
- Total Cell Count [3]: 181 and 251
- Population Apoptotic (%) [4]: 17.74% and 18.92%
- Population Fragmented Nuclei (%) [4]: 9.16% and 7.39%
- Population Healthy Nuclei (%) [4]: 68.13% and 79.58%
- Population Hoechst High Intensity Objects (%) [4]: 0%
- Population Membrane Permeable-Phenotype (%) [4]: 2.15% and 2.21%
- Population Mitochondria Different-Phenotype (%) [4]: 5.38% and 4.42%
- Population Mitotic Cells (%) [4]: 82.26% and 81.08%
- Population Normal (%) [4]: 100%
- Population Pyknosed Nuclei (%) [4]: 22.71% and 13.03%
- Population Tubulin-Different-Phenotype (%) [4]: 19.89% and 17.7%
- Total Cell Count [4]: 273 and 284
- Population Apoptotic (%) [5]: 30.77% and 40%
- Population Fragmented Nuclei (%) [5]: 9.57% and 5.1%
- Population Healthy Nuclei (%) [5]: 84.21% and 89.02%
- Population Hoechst High Intensity Objects (%) [5]: 0%
- Population Membrane Permeable-Phenotype (%) [5]: 0.57% and 3.52%
- Population Mitotic Cells (%) [5]: 69.23% and 60%
- Population Normal (%) [5]: 100%
- Population Pyknosed Nuclei (%) [5]: 6.22% and 5.88%
- Population Tubulin-Different-Phenotype (%) [5]: 6.82% and 14.54%
- Total Cell Count [5]: 209 and 255
- Population Apoptotic (%) [6]: 15.38% and 35.29%
- Population Fragmented Nuclei (%) [6]: 6.34% and 8.95%
- Population Healthy Nuclei (%) [6]: 88.81% and 85.62%
- Population Hoechst High Intensity Objects (%) [6]: 0%
- Population Membrane Permeable-Phenotype (%) [6]: 0.84% and 4.1%
- Population Mitochondria Different-Phenotype (%) [6]: 6.72% and 1.87%
- Population Mitotic Cells (%) [6]: 84.62% and 64.71%
- Population Normal (%) [6]: 100%
- Population Pyknosed Nuclei (%) [6]: 4.85% and 5.43%
- Population Tubulin-Different-Phenotype (%) [6]: 7.56% and 19.4%
- Total Cell Count [6]: 268 and 313
